In general, pIC50 refers to the IC50 on a negative log10 scale, so that one unit is a factor of ten. As usually defined, the TGI is the concentration giving total growth inhibition. The IC50 is the point on the concentration scale where inhibition reaches its midpoint.

Molecules are shown by their SMILES. pIC50: −log10 of the molar value. Active and inactive are the calls of the source. The calls are words filed in the database; no cut-off is given here.

For data set [1], the target named is RAF proto-oncogene serine/threonine-protein kinase (Homo sapiens, UniProt P04049). The data set can be described thus: Inhibition of human wild type CRAF using myelin basic protein as substrate in presence of [gamma-33P]ATP incubated for 40 mins by scintillation counting method.
RAF proto-oncogene serine/threonine-protein kinase, sequence (P04049 whole entry): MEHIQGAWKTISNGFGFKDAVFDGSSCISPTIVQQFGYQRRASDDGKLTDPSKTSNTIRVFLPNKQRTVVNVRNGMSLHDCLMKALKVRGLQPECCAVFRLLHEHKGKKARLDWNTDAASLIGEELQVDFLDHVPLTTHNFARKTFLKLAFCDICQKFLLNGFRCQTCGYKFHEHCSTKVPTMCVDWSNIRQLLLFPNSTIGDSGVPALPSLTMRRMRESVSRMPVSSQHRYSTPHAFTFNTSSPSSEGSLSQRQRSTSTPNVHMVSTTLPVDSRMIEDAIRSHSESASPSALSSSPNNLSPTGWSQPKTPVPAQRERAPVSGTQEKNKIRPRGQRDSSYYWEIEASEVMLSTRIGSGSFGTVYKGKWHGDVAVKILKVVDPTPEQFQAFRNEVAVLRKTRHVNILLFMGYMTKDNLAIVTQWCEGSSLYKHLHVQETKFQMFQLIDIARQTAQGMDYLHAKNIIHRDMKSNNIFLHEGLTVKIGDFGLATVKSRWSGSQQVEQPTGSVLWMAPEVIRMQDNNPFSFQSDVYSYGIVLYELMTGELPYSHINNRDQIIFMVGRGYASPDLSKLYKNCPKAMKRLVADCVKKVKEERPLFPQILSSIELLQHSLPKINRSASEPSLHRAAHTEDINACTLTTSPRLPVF
Data set [2] addresses Serine/threonine-protein kinase B-raf (Homo sapiens, UniProt P15056, V600E). Nature of the data set: Inhibition of human BRAF V600E mutant using myelin basic protein as substrate in presence of [gamma-33P]ATP incubated for 40 mins by scintillation counting method. An outline of the steps:
(§1)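 Radiometric kinase assay run at Reaction Biology. Kinase (5−10 mU) in 25 mM Tris pH 7.5, 0.02 mM EGTA, 10 mM magnesium acetate with 0.66 mg/mL myelin basic protein and [γ-33P]ATP at 1 μM ATP. Reaction started with Mg-ATP and run 40 min at room temperature, then stopped with 3% phosphoric acid. Spotted on P30 filtermat, washed, scintillation counted.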

Data set [3] has as its system Panel colon (Carcinoma cell lines). The data set can be described thus: cells. The conditions noted are these: Homo sapiens, 48 h, read-out: INH.
For data set [4], the target named is Serine/threonine-protein kinase B-raf (Homo sapiens, UniProt P15056). The data set can be described thus: Inhibition of human wild type BRAF using myelin basic protein as substrate in presence of [gamma-33P]ATP incubated for 40 mins by scintillation counting method. Summed up: as §1
Serine/threonine-protein kinase B-raf (Homo sapiens, UniProt P15056), sequence (P15056 whole entry): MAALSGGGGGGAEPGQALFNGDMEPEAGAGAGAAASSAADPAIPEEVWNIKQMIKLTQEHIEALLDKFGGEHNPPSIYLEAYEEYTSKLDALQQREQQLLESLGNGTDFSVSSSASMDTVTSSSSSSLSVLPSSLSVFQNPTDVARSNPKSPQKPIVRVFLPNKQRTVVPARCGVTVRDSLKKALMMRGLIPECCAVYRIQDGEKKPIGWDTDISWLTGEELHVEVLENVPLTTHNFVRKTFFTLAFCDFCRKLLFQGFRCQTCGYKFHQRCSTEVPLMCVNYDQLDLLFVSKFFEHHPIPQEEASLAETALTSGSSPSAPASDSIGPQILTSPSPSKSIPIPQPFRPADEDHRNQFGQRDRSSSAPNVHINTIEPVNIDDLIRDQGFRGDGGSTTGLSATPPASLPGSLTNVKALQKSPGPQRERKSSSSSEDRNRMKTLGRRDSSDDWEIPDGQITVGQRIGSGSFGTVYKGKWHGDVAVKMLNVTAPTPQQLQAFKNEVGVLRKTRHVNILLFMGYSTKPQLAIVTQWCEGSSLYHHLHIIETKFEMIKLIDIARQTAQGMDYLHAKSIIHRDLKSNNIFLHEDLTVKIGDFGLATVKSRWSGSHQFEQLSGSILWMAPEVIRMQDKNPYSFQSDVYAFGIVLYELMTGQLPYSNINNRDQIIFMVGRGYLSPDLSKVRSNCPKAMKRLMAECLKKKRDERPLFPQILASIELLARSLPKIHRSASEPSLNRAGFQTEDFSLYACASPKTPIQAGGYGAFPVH
Data set [5] is described as follows: Stability in rat plasma assessed as parent compound remaining at 10 uM measured after 30 mins by LC-MS analysis. Format: ADME, cell-free. To be noted: read-out: Stability. An outline of the steps: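 About 10 μM compound shaken in human or rat plasma at 37 °C for 30 and 120 min. Acetonitrile added, samples centrifuged at 4 °C, and remaining parent in the supernatant quantified by LC−MS. Procaine and diltiazem run as references.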

Data set [6] has as its system UACC-257. The data set can be described thus: Antiproliferative activity against human UACC-257 cells assessed as total growth inhibition measured after 48 hrs by SRB assay. The conditions noted are these: UACC-257, 48 h. On the technique in general: Sulforhodamine B stains cellular protein and so reports cell mass.
The test system of data set [7] is Panel colon (Carcinoma cell lines). Nature of the data set: Antiproliferative activity against human Panel colon (Carcinoma cell lines) assessed as cell growth inhibition measured after 48 hrs by SRB assay.
Data set [8] is described as follows: Cytotoxicity against human L132 cells assessed as cell growth inhibition incubated for 48 hrs by MTT assay. Format: toxicity, cell-based. (In general: Tetrazolium dyes change colour on reduction, which living cells bring about.)
For data set [9], the system named is LOX IMVI. Nature of the data set: Antiproliferative activity against human LOX IMVI cells assessed as total growth inhibition measured after 48 hrs by SRB assay.
The subject of data set [10] is Panel CNS (Carcinoma cell lines). The data set can be described thus: Antiproliferative activity against human Panel CNS (Carcinoma cell lines) assessed as cell growth inhibition measured after 48 hrs by SRB assay.
Data set [11] concerns Panel ovarian (Carcinoma cell lines). Nature of the data set: Antiproliferative activity against human Panel ovarian (Carcinoma cell lines) assessed as cell growth inhibition measured after 48 hrs by SRB assay.
The test system of data set [12] is SK-MEL-28. The data set can be described thus: Antiproliferative activity against human SK-MEL-28 cells assessed as cell growth inhibition measured after 48 hrs by SRB assay. The conditions noted are these: SK-MEL-28, 48 h.
The subject of data set [13] is Panel leukemia (Carcinoma cell lines). Nature of the data set: Antiproliferative activity against human Panel leukemia (Carcinoma cell lines) assessed as cell growth inhibition measured after 48 hrs by SRB assay.
Data set [14] has as its system Malme-3M. The data set can be described thus: Antiproliferative activity against human Malme-3M cells assessed as total growth inhibition measured after 48 hrs by SRB assay.
For data set [15], the system named is UACC-62. The data set can be described thus: Antiproliferative activity against human UACC-62 cells assessed as total growth inhibition measured after 48 hrs by SRB assay. The conditions noted are these: UACC-62, 48 h.
Data set [16] deals with M14. The data set can be described thus: Antiproliferative activity against human M14 cells assessed as total growth inhibition measured after 48 hrs by SRB assay. The conditions noted are these: M14, 48 h.
Data set [17] relates to SK-MEL-5. The data set can be described thus: Antiproliferative activity against human SK-MEL-5 cells assessed as cell growth inhibition measured after 48 hrs by SRB assay. The conditions noted are these: SK-MEL-5, 48 h.
In data set [18] the test system is SK-MEL-2. Nature of the data set: Antiproliferative activity against human SK-MEL-2 cells assessed as total growth inhibition measured after 48 hrs by SRB assay. The conditions noted are these: SK-MEL-2, 48 h.
The test system of data set [19] is Panel ovarian (Carcinoma cell lines). Nature of the data set: cells. The conditions noted are these: Homo sapiens, 48 h, read-out: INH.
Data set [20] concerns Panel melanoma (Carcinoma cell lines). Nature of the data set: cells. The conditions noted are these: Homo sapiens, 48 h, read-out: INH.
Data set [21] relates to Panel leukemia (Carcinoma cell lines). The data set can be described thus: cells. The conditions noted are these: Homo sapiens, 48 h, read-out: INH.
The test system of data set [22] is Panel renal (Carcinoma cell lines). The data set can be described thus: Antiproliferative activity against human Panel renal (Carcinoma cell lines) assessed as cell growth inhibition measured after 48 hrs by SRB assay.
The test system of data set [23] is LOX IMVI. The data set can be described thus: Antiproliferative activity against human LOX IMVI cells assessed as cell growth inhibition measured after 48 hrs by SRB assay.
Data set [24] concerns Malme-3M. Nature of the data set: Antiproliferative activity against human Malme-3M cells assessed as cell growth inhibition measured after 48 hrs by SRB assay.
The subject of data set [25] is M14. The data set can be described thus: Antiproliferative activity against human M14 cells assessed as cell growth inhibition measured after 48 hrs by SRB assay. The conditions noted are these: M14, 48 h.
For data set [26], the system named is MDA-MB-435. The data set can be described thus: Antiproliferative activity against human MDA-MB-435 cells assessed as total growth inhibition measured after 48 hrs by SRB assay. To be noted: MDA-MB-435, 48 h.
Data set [27] in a line: Cytotoxicity against human BJ cells assessed as cell growth inhibition incubated for 48 hrs by MTT assay. Format: toxicity, cell-based. Summed up:
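BJ1 normal skin fibroblasts were seeded at 10 × 10³ cells/well with compound in triplicate wells and grown in DMEM-F12 at 37 °C, 5% CO₂, across an eight-point dilution series. Growth inhibition was calculated as (1 − T/C) × 100, and IC50 was taken from the dose–response curve.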

A short description of the next data set: in vitro. To be noted: human, BJ cells and Malme-3M cells.
Another data set relates to NSCLC. The data set can be described thus: Antiproliferative activity against human NSCLC cell line assessed as cell growth inhibition measured after 48 hrs by SRB assay.
Data set [28] deals with SK-MEL-5. Nature of the data set: Antiproliferative activity against human SK-MEL-5 cells assessed as total growth inhibition measured after 48 hrs by SRB assay. The conditions noted are these: SK-MEL-5, 48 h.
Data set [29] deals with Panel breast (Carcinoma cell lines). The data set can be described thus: Antiproliferative activity against human Panel breast (Carcinoma cell lines) assessed as cell growth inhibition measured after 48 hrs by SRB assay.
Data set [30] deals with Panel prostate (Carcinoma cell lines). The data set can be described thus: Antiproliferative activity against human Panel prostate (Carcinoma cell lines) assessed as cell growth inhibition measured after 48 hrs by SRB assay.
In data set [31] the test system is MDA-MB-435. Nature of the data set: Antiproliferative activity against human MDA-MB-435 cells assessed as cell growth inhibition measured after 48 hrs by SRB assay. The conditions noted are these: MDA-MB-435, 48 h.
The test system of data set [32] is Panel melanoma (Carcinoma cell lines). The data set can be described thus: Antiproliferative activity against human Panel melanoma (Carcinoma cell lines) assessed as cell growth inhibition measured after 48 hrs by SRB assay.
Data set [33] deals with UACC-62. The data set can be described thus: Antiproliferative activity against human UACC-62 cells assessed as cell growth inhibition measured after 48 hrs by SRB assay. The conditions noted are these: UACC-62, 48 h.
For data set [34], the system named is UACC-257. Nature of the data set: Antiproliferative activity against human UACC-257 cells assessed as cell growth inhibition measured after 48 hrs by SRB assay. The conditions noted are these: UACC-257, 48 h.
Data set [35] relates to SK-MEL-28. The data set can be described thus: Antiproliferative activity against human SK-MEL-28 cells assessed as total growth inhibition measured after 48 hrs by SRB assay. To be noted: SK-MEL-28, 48 h.
The test system of data set [36] is SK-MEL-2. The data set can be described thus: Antiproliferative activity against human SK-MEL-2 cells assessed as cell growth inhibition measured after 48 hrs by SRB assay. To be noted: SK-MEL-2, 48 h.
For data set [37], the system named is A-375. The data set can be described thus: Inhibition of Pan-Raf in human A-375 cells assessed as reduction in MEK phosphorylation at 5 uM measured after 24 hrs by immunoblot assay. The format is cell-based. An outline of the steps: (§2)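 A375 cells were treated for 24 h, including at 5 μM alongside vemurafenib. Cells were lysed in RIPA buffer with phosphatase and protease inhibitors, separated by SDS-PAGE and blotted to PVDF. Blots were probed for phospho-MEK1/2, phospho-ERK1/2, total MEK and total ERK, with chemiluminescent detection.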
On the technique in general: In western blotting, separated proteins are transferred to a membrane and probed.

Data set [38] has as its system A-375. Nature of the data set: Inhibition of Pan-Raf in human A-375 cells assessed as reduction in ERK phosphorylation at 5 uM measured after 24 hrs by immunoblot assay. Format: cell-based. Summed up: as §2

Serine/threonine-protein kinase B-raf (Homo sapiens, UniProt P15056, V600E), sequence (P15056 2-766 V600E limits assumed): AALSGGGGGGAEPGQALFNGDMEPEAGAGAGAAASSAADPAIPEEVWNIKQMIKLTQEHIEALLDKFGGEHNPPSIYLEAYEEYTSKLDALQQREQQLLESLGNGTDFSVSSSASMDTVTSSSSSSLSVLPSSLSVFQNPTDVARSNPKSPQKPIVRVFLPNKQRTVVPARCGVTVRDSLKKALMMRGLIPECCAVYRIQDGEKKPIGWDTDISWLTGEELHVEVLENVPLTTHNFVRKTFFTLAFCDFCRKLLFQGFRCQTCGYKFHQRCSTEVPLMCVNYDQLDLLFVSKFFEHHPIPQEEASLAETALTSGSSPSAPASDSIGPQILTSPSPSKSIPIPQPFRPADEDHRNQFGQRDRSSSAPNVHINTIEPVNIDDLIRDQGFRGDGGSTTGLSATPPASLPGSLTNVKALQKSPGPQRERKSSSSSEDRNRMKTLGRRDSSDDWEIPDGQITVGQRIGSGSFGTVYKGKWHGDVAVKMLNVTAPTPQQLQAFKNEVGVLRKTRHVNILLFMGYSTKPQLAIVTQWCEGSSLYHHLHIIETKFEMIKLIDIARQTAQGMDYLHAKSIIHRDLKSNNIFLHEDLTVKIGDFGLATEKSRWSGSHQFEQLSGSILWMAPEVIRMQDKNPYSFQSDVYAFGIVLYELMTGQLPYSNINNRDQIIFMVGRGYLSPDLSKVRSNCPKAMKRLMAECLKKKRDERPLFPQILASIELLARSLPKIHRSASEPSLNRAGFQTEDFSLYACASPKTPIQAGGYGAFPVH

For `COc1cccc(-c2nc3sccn3c2-c2ccnc(NCCNS(=O)(=O)c3ccc4ccccc4c3)n2)c1`, the pIC50 in data set [1] was 6.72; in data set [2] it was 6.77; in [4] it was 6.04. Besides, the inhibition at 10 µM in [3] worked out at 83.1%.
`CCN(CC)CCOC(=O)c1ccc(N)cc1` [PROCAINE]: in [5], the remaining at 0.5 h, 10 µM was 84.9%.
On to `COc1ccc(S(=O)(=O)NCCNc2nccc(-c3c(-c4ccccc4)nc4sccn34)n2)cc1`, for which the concentration for total growth inhibition (TGI) in the data set with UACC-257 [6], in the data set with LOX IMVI [9], with Malme-3M [14], in the data set with UACC-62 [15], in the data set on M14 [16] and with SK-MEL-2 [18] was > 100 µM throughout. Also, the total growth inhibition concentration (TGI) in the data set on MDA-MB-435 [26], in the data set on SK-MEL-5 [28] and in the data set with SK-MEL-28 [35] was > 100 µM each time. The pIC50 in data set [7] was 5.66; in data set [1], 6.76; in data set [10] it was 5.19; in [11], 5.45; in the data set with SK-MEL-28 [12], 5.24; in data set [13] it was 5.52. The negative logarithm of the IC50 (pIC50) in the data set with SK-MEL-5 [17] is 5.77; in data set [22], 5.43; in the data set with LOX IMVI [23], 5.41; in the data set with Malme-3M [24], 5.06; with M14 [25], 5.57; with NSCLC, 5.27. Further, the pIC50 in data set [29] is 4.88; in data set [30], 5.61; with MDA-MB-435 [31], 5.92; in data set [32], 5.39; with UACC-62 [33], 5.96; with UACC-257 [34], 5.19. Moreover, the negative-log IC50 (pIC50) with SK-MEL-2 [36] was 5.31. Further, the values for the IC50 at 48 h in data set [8] and in data set [27] were 60.2 µM and 55.6 µM, respectively. Besides, the inhibition at 10 µM in data set [19] stood at 73.2%; in data set [20] it was 83.8%; in data set [21], 81.3%; in data set [3] it was 76.7%. Besides, in “in vitro”, the selectivity ratio came to 6.4.
Regarding `CCCS(=O)(=O)Nc1ccc(F)c(C(=O)c2c[nH]c3ncc(-c4ccc(Cl)cc4)cc23)c1F`, the inhibition entry in the data set on A-375 [37] and with A-375 [38] was “Active” in each case.
`CN1CCCN(CCNc2nccc(-c3c(-c4cccc(O)c4)nc4sccn34)n2)S1(=O)=O`: the total growth inhibition concentration (TGI) in the data set on UACC-257 [6] was > 100 µM; in the data set on LOX IMVI [9], 28.2 µM; in the data set with Malme-3M [14], 0.408 µM; with UACC-62 [15], 3.14 µM; in the data set on M14 [16] it was 12.9 µM; in the data set on SK-MEL-2 [18] it was 7.36 µM. For the same compound, the figures for the TGI in the data set on MDA-MB-435 [26], in the data set with SK-MEL-5 [28] and in the data set on SK-MEL-28 [35] were 51.6 µM, 10.3 µM and 52 µM, respectively. In addition, the negative logarithm of the IC50 (pIC50) was 5.09 in [7]; 8.71 in data set [1]; 4.78 in [10]; 4.92 in data set [11]; 6.62 in the data set with SK-MEL-28 [12]; 8.42 in data set [2]. The negative logarithm of the IC50 (pIC50) in data set [13] was 4.93; in the data set on SK-MEL-5 [17], 6.46; in data set [22], 5.22; with LOX IMVI [23], 5.36; in the data set with Malme-3M [24], 7.44; with M14 [25] it was 6.76. The pIC50 with NSCLC was 4.87; in [29] it was 4.92; in data set [30], 4.94; with MDA-MB-435 [31] it was 6.31; in [32], 5.75; in the data set with UACC-62 [33], 7.24. For the same compound, the values for the pIC50 (in the data set with UACC-257 [34]; in [4]; in the data set on SK-MEL-2 [36]) were 5.09, 8.20 and 5.65, respectively. Besides, the IC50 at 48 h in data set [8] was 93.6 µM; in data set [27], 75.6 µM. Also, the inhibition at 10 µM in data set [20] worked out at 84.8%. The selectivity ratio in “in vitro” stood at 2100.
